What all share (assay): two-electrode voltage clamp, Xenopus oocytes
Holding throughout (format): cell-based
A general note: Two-electrode voltage clamp is typically applied to oocytes expressing channels or transporters.

The target in test [1] is T1, Hco-UNC-49BC (Haemonchus contortus, UniProt D6BK80, H137K).
T1 sequence (D6BK80 22-496 H137K): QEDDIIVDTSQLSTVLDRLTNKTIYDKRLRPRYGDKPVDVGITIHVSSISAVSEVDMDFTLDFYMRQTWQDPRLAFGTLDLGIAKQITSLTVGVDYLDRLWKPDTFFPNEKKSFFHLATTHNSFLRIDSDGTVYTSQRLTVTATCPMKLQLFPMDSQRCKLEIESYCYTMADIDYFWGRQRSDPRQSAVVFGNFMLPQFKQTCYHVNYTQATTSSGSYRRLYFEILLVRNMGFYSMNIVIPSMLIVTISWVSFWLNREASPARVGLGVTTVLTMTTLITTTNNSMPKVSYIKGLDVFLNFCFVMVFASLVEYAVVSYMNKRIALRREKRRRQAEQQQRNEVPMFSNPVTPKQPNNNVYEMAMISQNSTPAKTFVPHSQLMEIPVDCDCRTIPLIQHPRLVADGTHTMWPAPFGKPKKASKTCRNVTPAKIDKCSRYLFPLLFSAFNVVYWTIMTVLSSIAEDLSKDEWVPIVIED
T1 sequence (D6BJF3 22-440 partner): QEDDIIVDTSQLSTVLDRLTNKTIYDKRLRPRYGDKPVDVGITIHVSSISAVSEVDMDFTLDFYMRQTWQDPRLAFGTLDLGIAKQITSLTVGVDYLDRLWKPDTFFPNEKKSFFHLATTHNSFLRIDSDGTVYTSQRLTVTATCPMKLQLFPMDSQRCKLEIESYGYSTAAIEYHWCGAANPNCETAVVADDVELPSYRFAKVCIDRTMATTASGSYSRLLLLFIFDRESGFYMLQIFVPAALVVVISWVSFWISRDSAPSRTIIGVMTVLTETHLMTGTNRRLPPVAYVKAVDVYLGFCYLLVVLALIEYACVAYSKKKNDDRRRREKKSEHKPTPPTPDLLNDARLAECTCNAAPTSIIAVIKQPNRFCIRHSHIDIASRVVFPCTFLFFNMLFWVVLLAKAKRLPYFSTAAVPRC
In outline: (§1)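 Oocytes from X. laevis, collagenase-treated in OR-2 (pH 7.5) for 2 h, were co-injected with wild-type or mutant hco-unc-49b cRNA plus wild-type hco-unc-49c cRNA and kept 48 h at 20ᵒC in supplemented ND96. Cells were clamped at −60 mV and GABA in ND96 was perfused, with 1–2 min ND96 washes between doses. Currents were normalised to each oocyte's maximal GABA response and fitted with a variable-slope Hill equation (≥5 oocytes, two batches).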

For test [2], the target named is T2, Hco-UNC-49BC (Haemonchus contortus, UniProt D6BK80, D83C).
T2 sequence (D6BK80 22-496 D83C): T1 sequence (D6BK80 22-496 H137K)
T2 sequence (D6BJF3 22-440 partner): T1 sequence (D6BJF3 22-440 partner)
The method, boiled down:
as §1

Test [3] has as its target T3, Hco-UNC-49BC (Haemonchus contortus, UniProt D6BK80, R159A).
T3 sequence (D6BK80 22-496 R159A): T1 sequence (D6BK80 22-496 H137K)
T3 sequence (D6BJF3 22-440 partner): T1 sequence (D6BJF3 22-440 partner)
In outline:
as §1

For test [4], the target named is T4, Hco-UNC-49BC (Haemonchus contortus, UniProt D6BK80, D83T).
T4 sequence (D6BK80 22-496 D83T): T1 sequence (D6BK80 22-496 H137K)
T4 sequence (D6BJF3 22-440 partner): T1 sequence (D6BJF3 22-440 partner)
The method, boiled down:
as §1

Test [5] concerns the target T5, Hco-UNC-49BC (Haemonchus contortus, UniProt D6BK80, D83E).
T5 sequence (D6BK80 22-496 D83E): T1 sequence (D6BK80 22-496 H137K)
T5 sequence (D6BJF3 22-440 partner): T1 sequence (D6BJF3 22-440 partner)
In outline:
as §1

For test [6], the target named is T6, Hco-UNC-49BC (Haemonchus contortus, UniProt D6BK80, D83N).
T6 sequence (D6BK80 22-496 D83N): T1 sequence (D6BK80 22-496 H137K)
T6 sequence (D6BJF3 22-440 partner): T1 sequence (D6BJF3 22-440 partner)
The method, boiled down: as §1

For test [7], the target named is T7, Hco-UNC-49BC (Haemonchus contortus, UniProt D6BK80, R241K).
T7 sequence (D6BK80 22-496 R241K): T1 sequence (D6BK80 22-496 H137K)
T7 sequence (D6BJF3 22-440 partner): T1 sequence (D6BJF3 22-440 partner)
In outline:
as §1

Test [8] deals with T8, Hco-UNC-49BC (Haemonchus contortus, UniProt D6BK80, E131A).
T8 sequence (D6BK80 22-496 E131A): T1 sequence (D6BK80 22-496 H137K)
T8 sequence (D6BJF3 22-440 partner): T1 sequence (D6BJF3 22-440 partner)
In outline:
as §1

For test [9], the target named is T9, Hco-UNC-49BC (Haemonchus contortus, UniProt D6BK80).
T9 sequence (D6BK80 22-496): T1 sequence (D6BK80 22-496 H137K)
T9 sequence (D6BJF3 22-440 partner): T1 sequence (D6BJF3 22-440 partner)
In outline:
as §1

The target in test [10] is T10, Hco-UNC-49BC (Haemonchus contortus, UniProt D6BK80, R241A).
T10 sequence (D6BK80 22-496 R241A): T1 sequence (D6BK80 22-496 H137K)
T10 sequence (D6BJF3 22-440 partner): T1 sequence (D6BJF3 22-440 partner)
The method, boiled down: as §1

Test [11] concerns the target T11, Hco-UNC-49BC (Haemonchus contortus, UniProt D6BK80, H137A).
T11 sequence (D6BK80 22-496 H137A): T1 sequence (D6BK80 22-496 H137K)
T11 sequence (D6BJF3 22-440 partner): T1 sequence (D6BJF3 22-440 partner)
The method, boiled down: as §1

Results on one compound are retold here after publication PMC6287672 (International Journal for Parasitology: Drugs and Drug …, 2018).

Molecules are shown by their SMILES.

Broadly, the EC50 is the midpoint of the concentration-response curve. A high value points to a need for much substance. For the compound `NCCCC(=O)O` [GABA], the EC50 on Hco-UNC-49BC [1] was 4170 ± 745 µM; on Hco-UNC-49BC [2], 454 ± 47 µM; on Hco-UNC-49BC [3], 5470 ± 396 µM; on Hco-UNC-49BC [4], 520 ± 34 µM; at Hco-UNC-49BC [5], 276 ± 37 µM; at Hco-UNC-49BC [6], 342 ± 30 µM. The EC50 on Hco-UNC-49BC [7] was determined as 3790 ± 435 µM; on Hco-UNC-49BC [8], 219 ± 21 µM; on Hco-UNC-49BC [9], 68 ± 17 µM; on Hco-UNC-49BC [10] it was 5170 ± 473 µM; at Hco-UNC-49BC [11] it was 2170 ± 173 µM.
